ChEMBL document CHEMBL2062366, “Synthesis and biological evaluation of purpurealidin E-derived marine sponge metabolites: aplysamine-2, aplyzanzine A, and suberedamines A and B” (2012)
≈ marks a conversion by molar mass, not a printed value. Calls of active or inactive are those of the source. The rule behind the calls is not given here.

Legend:
Assay type in all cases: functional
Bacillus subtilis = test: Antibacterial activity against Bacillus subtilis NCTC 9372 after 24 hrs; details: NCTC 9372, 24 h
Procedure, shortened: (§1)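 Agar dilution in Isosensitest agar at final compound levels of 128–1 μg/mL, from 10 mg/mL DMSO stocks. Solvent-only control plates covered the same DMSO range. Strains were pre-grown overnight on Columbia agar at 37 °C and multipoint-inoculated at 10 000 cfu/spot. Plates were read after 24 h at 37 °C. MIC was taken as the lowest concentration giving no visible growth, with tests repeated on a separate occasion.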

Enterococcus faecalis = test: Antibacterial activity against Enterococcus faecalis NCTC 775 after 24 hrs; details: NCTC 775, 24 h; procedure, shortened: as §1
Enterococcus faecium = test: Antibacterial activity against Enterococcus faecium NCTC 7171 after 24 hrs; details: NCTC 7171, 24 h; procedure, shortened: as §1
Listeria monocytogenes = test: Antibacterial activity against Listeria monocytogenes NCTC 11994 after 24 hrs; details: NCTC 11994, 24 h; procedure, shortened: as §1
[1] = test system: Staphylococcus epidermidis; test: Antibacterial activity against Staphylococcus epidermidis NCTC 11047 after 24 hrs; details: NCTC 11047, 24 h; procedure, shortened: as §1
Staphylococcus aureus [2] = test: Antibacterial activity against Staphylococcus aureus NCTC 6571 after 24 hrs; details: NCTC 6571, 24 h
Procedure, shortened: (§2)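 Agar dilution on Isosensitest agar with final 128−1 μg/mL compound from DMSO solution; DMSO-only control plates. Strains pre-grown overnight on Columbia agar at 37 °C, suspended in sterile water, diluted to give 10 000 cfu per spot. Incubated 37 °C, 24 h. MIC = lowest concentration completely inhibiting visible growth; repeated on a separate occasion.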

Staphylococcus aureus [3] = test: Antibacterial activity against methicillin-resistant Staphylococcus aureus NCTC 11939 after 24 hrs; details: NCTC 11939, 24 h; procedure, shortened: as §2
Streptococcus pyogenes = test: Antibacterial activity against Streptococcus pyogenes NCTC 8306 after 24 hrs; details: NCTC 8306, 24 h; procedure, shortened: as §1
[4] = test system: Mycobacterium tuberculosis; test: Antimycobacterial activity against Mycobacterium tuberculosis H37Rv after 2 weeks by spot culture growth inhibition assay
Procedure, shortened: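 H37Rv grown as standing culture in 7H9 + 10% ADC + 0.05% Tween-80 to McFarland 1, checked for contamination on blood agar. Culture diluted to 10³ cfu/mL; 10 μL spotted onto 7H10 agar + 10% OADC with compound, 37 °C, 2 weeks. Controls: DMSO (negative), isoniazid (positive). MIC = lowest concentration with no growth.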

K562 = test: Growth inhibition of human K562 cells after 48 hrs by sulforhodamine B assay; details: K562, 48 h, pooled result: one value given for 6 cell lines, strains, targets or settings
Procedure, shortened: (§3)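 Run at the NCI Developmental Therapeutics Program under the standard DTP NCI60 protocol. Total cell protein was measured by sulforhodamine B staining at time 0 and after 48 h exposure. GI50, the concentration giving a 50% reduction of growth, was estimated from dose–response curves.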

Escherichia coli = test: Antibacterial activity against Escherichia coli NCTC 10418 after 24 hrs; details: NCTC 10418, 24 h; procedure, shortened: as §1
Candida albicans = test: Antifungal activity against Candida albicans ATCC 90028 after 24 hrs; details: ATCC 90028, 24 h; procedure, shortened: as §1
Nakaseomyces glabratus = test: Antifungal activity against Candida glabrata NCPF 9725 after 24 hrs; details: NCPF 9725, 24 h; procedure, shortened: as §1
[5] = Growth inhibition of human NCI60 cells after 48 hrs by sulforhodamine B assay; details: NCI60, 48 h; procedure, shortened: as §3

| Compound | MIC (Bacillus subtilis) [µg/mL] | MIC (Enterococcus faecium) [µg/mL] | MIC (Listeria monocytogenes) [µg/mL] | MIC [1] [µg/mL] | MIC (Staphylococcus aureus [2]) [µg/mL] | MIC (Staphylococcus aureus [3]) [µg/mL] | MIC (Streptococcus pyogenes) [µg/mL] | MIC ([4]; 336 h) [µg/mL] | other results |
| --- | --- | --- | --- | --- | --- | --- | --- | --- | --- |
| COc1ccc(C/C(=N\O)C(=O)NCCc2cc(Br)c(OCCCN(C)C)c(Br)c2)cc1Br | 32 (≈ 49.2 µM) | 64 (≈ 98.4 µM) | 64 (≈ 98.4 µM) | 64 (≈ 98.4 µM) | 32 (≈ 49.2 µM) | 64 (≈ 98.4 µM) | 32 (≈ 49.2 µM) | 25 (≈ 38.4 µM) | MIC (Enterococcus faecalis): 64 µg/mL (≈ 98.4 µM) |
| CN[C@@H](Cc1cc(Br)c(OC)c(Br)c1)C(=O)NCCc1cc(Br)c(OCCCN(C)C)c(Br)c1 | – | – | – | – | – | – | – | – | GI50 (K562; read-out: GI50): 2.17 µM; GI50 (K562; read-out: pGI50 (converted)): 4.79 µM |
| CN(C)CCCOc1c(Br)cc(CCN)cc1Br | – | – | – | – | – | – | – | – | MIC [4]: inactive |
| CNC(Cc1cc(Br)c(OC)c(Br)c1)C(=O)NCCCOc1c(Br)cc(CCN(C)C)cc1Br.Cl (centres undefined) [ANOMOIAN A] | 32 | 64 | 64 | 64 | 64 | 64 | 64 | 25 | MIC (Escherichia coli): 64 µg/mL |
| COc1c(Br)cc(C[C@@H](C(=O)NCCc2cc(Br)c(OCCCN(C)C)c(Br)c2)N(C)C)cc1Br [APLYZANZINE A] | 16 (≈ 21.5 µM) | 32 (≈ 43.1 µM) | 32 (≈ 43.1 µM) | 16 (≈ 21.5 µM) | 32 (≈ 43.1 µM) | 32 (≈ 43.1 µM) | 16 (≈ 21.5 µM) | 25 (≈ 33.6 µM) | MIC (Escherichia coli): 32 µg/mL (≈ 43.1 µM); MIC (Enterococcus faecalis): 32 µg/mL (≈ 43.1 µM); MIC (Candida albicans): 64 µg/mL (≈ 86.1 µM); MIC (Nakaseomyces glabratus): 64 µg/mL (≈ 86.1 µM) |
| COc1ccc(C[C@H](N)C(=O)NCCc2cc(Br)c(OCCCN(C)C)c(Br)c2)cc1Br [SUBEREDAMINE A] | 64 (≈ 101 µM) | – | – | 64 (≈ 101 µM) | – | – | – | 50 (≈ 78.6 µM) | – |
| CN[C@@H](Cc1ccc(OC)c(Br)c1)C(=O)NCCc1cc(Br)c(OCCCN(C)C)c(Br)c1 [SUBEREDAMINE B] | – | – | – | – | – | – | – | 40 (≈ 61.5 µM) | GI50 ([5]; read-out: GI50): 5.47 µM; GI50 ([5]; read-out: pGI50 (converted)): 4.79 µM |
